Measurements published in ChEMBL document CHEMBL1817589, “Synthesis and antibacterial activity of C2-symmetric binaphthyl scaffolded amino acid derivatives” (2011).
≈ marks a conversion by molar mass, not a printed value.

How the values were obtained:
Enterococcus faecium [1] = test: Antibacterial activity against vancomycin-resistant Enterococcus faecium isolate 820; assay type: functional
Summary of the method: (§1)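 Wild-type and clinical E. faecium isolates were grown in Enterococcosal broth. Overnight stationary-phase cultures were diluted 1:1000 into fresh medium and incubated with two-fold compound dilutions (seven concentrations) overnight at 37 °C in 96-well plates. The MIC was recorded as the […], and values were rounded.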

Staphylococcus aureus [2] = test: Antibacterial activity against vancomycin-sensitive Staphylococcus aureus ATCC 6538P; assay type: functional
Enterococcus faecium [3] = test: Antibacterial activity against vancomycin-resistant Enterococcus faecium isolate 449; assay type: functional; summary of the method: as §1
Enterococcus faecium [4] = test: Antibacterial activity against vancomycin-sensitive Enterococcus faecium isolate 987
Enterococcus faecium [5] = test: Antibacterial activity against vancomycin-resistant Enterococcus faecium isolate 243; assay type: functional; summary of the method: as §1
Staphylococcus aureus [6] = test: Antibacterial activity against Staphylococcus aureus; assay type: functional
[7] = Staphylococcus aureus, ATCC 6538P, read-out: MIC
[8] = Enterococcus faecium, isolate 243, read-out: MIC

Row | MIC (Staphylococcus aureus [6]) [µM] | Compound | MIC (Enterococcus faecium [1]) [µM] | MIC (Staphylococcus aureus [2]; [7]) [µM] | MIC (Enterococcus faecium [3]) [µM] | MIC (Enterococcus faecium [4]) [µM] | MIC (Enterococcus faecium [5]; [8]) [µM] | MIC (Staphylococcus aureus [2]) [µM] | MIC (Enterococcus faecium [5]) [µM]
1 | – | COC(=O)[C@@H](CCCNC(=N)N)NC(=O)CCCOc1ccc2ccccc2c1-c1c(OCCCC(=O)N[C@H](CCCNC(=N)N)C(=O)OC)ccc2ccccc12 | > 143 | 18 (≈ 14.4 µg/mL) | > 143 | – | – | – | –
2 | – | N=C(N)NCCCC[C@@H](NC(=O)CCCOc1ccc2ccccc2c1-c1c(OCCCC(=O)N[C@H](CCCCNC(=N)N)C(=O)OCc2cccc3ccccc23)ccc2ccccc12)C(=O)OCc1cccc2ccccc12 | 54 (≈ 58.3 µg/mL) | 7 (≈ 7.56 µg/mL) | 109 (≈ 118 µg/mL) | > 108 | > 109 | – | –
3 | – | CN[C@H](CC(C)C)C(=O)N[C@H]1C(=O)N[C@@H](CC(N)=O)C(=O)N[C@H]2C(=O)N[C@H]3C(=O)N[C@H](C(=O)N[C@H](C(=O)O)c4cc(O)cc(O)c4-c4cc3ccc4O)[C@H](O)c3ccc(c(Cl)c3)Oc3cc2cc(c3O[C@@H]2O[C@H](CO)[C@@H](O)[C@H](O)[C@H]2O[C@H]2C[C@](C)(N)[C@H](O)[C@H](C)O2)Oc2ccc(cc2Cl)[C@H]1O [VANCOMYCIN] | > 86 | 1 (≈ 1.45 µg/mL) | 43 (≈ 62.3 µg/mL) | < 1 | 1 (≈ 1.45 µg/mL) | – | –
4 | – | NCCCC[C@@H](NC(=O)CCCOc1ccc2ccccc2c1-c1c(OCCCC(=O)N[C@H](CCCCN)C(=O)OCc2ccccc2)ccc2ccccc12)C(=O)OCc1ccccc1 | 65 (≈ 58.2 µg/mL) | 4 (≈ 3.58 µg/mL) | 65 (≈ 58.2 µg/mL) | 129 (≈ 115 µg/mL) | 129 (≈ 115 µg/mL) | – | –
5 | – | Cl.Cl.N=C(N)NCCC[C@@H](NC(=O)CCCOc1ccc2ccccc2c1-c1c(OCCCC(=O)N[C@H](CCCNC(=N)N)C(=O)OCc2ccccc2)ccc2ccccc12)C(=O)OCc1ccccc1 (stereo in doubt; 22) | – | – | – | – | – | 4 | 31
6 | 2 (≈ 1.71 µg/mL) | C=CCOc1ccc2ccccc2c1-c1c(OCC(=O)N[C@H](CCCCN)C(=O)N[C@H](CCCNC(=N)N)C(=O)N[C@@H](CC=C)C(=O)OCc2ccccc2)ccc2ccccc12 | – | – | – | – | – | – | –
7 | – | N=C(N)NCCC[C@@H](NC(=O)CCCOc1ccc2ccccc2c1-c1c(OCCCC(=O)N[C@H](CCCNC(=N)N)C(=O)NCc2ccccc2)ccc2ccccc12)C(=O)NCc1ccccc1 | 122 (≈ 116 µg/mL) | 2 (≈ 1.9 µg/mL) | 61 (≈ 57.9 µg/mL) | 122 (≈ 116 µg/mL) | 61 (≈ 57.9 µg/mL) | – | –
8 | – | NCCCC[C@@H](NC(=O)CCCOc1ccc2ccccc2c1-c1c(OCCCC(=O)N[C@H](CCCCN)C(=O)OCc2ccccn2)ccc2ccccc12)C(=O)OCc1ccccn1 | > 129 | 129 (≈ 116 µg/mL) | > 129 | > 129 | > 129 | – | –
9 | – | COC(=O)[C@@H](CCCCN)NC(=O)CCCOc1ccc2ccccc2c1-c1c(OCCCC(=O)N[C@H](CCCCN)C(=O)OC)ccc2ccccc12 | – | > 153 | – | – | – | – | –
10 | 5 (≈ 3.29 µg/mL) | C=CCOc1ccc2ccccc2c1-c1c(OCCCC(=O)N[C@H](CCCNC(=N)N)C(=O)OCc2ccccc2)ccc2ccccc12 | – | – | – | – | – | – | –
11 | – | N=C(N)NCCC[C@@H](NC(=O)CCCOc1ccc2ccccc2c1-c1c(OCCCC(=O)N[C@H](CCCNC(=N)N)C(=O)OCc2ccccc2)ccc2ccccc12)C(=O)OCc1ccccc1 (stereo in doubt; 21) | 31 (≈ 29.5 µg/mL) | 2 (≈ 1.9 µg/mL) | 31 (≈ 29.5 µg/mL) | 31 (≈ 29.5 µg/mL) | 61 (≈ 58 µg/mL) | – | –
12 | 2 (≈ 1.5 µg/mL) | C=CCc1cc2ccccc2c(-c2c(OC)c(CC(NC(C)=O)C(=O)N[C@H](CCCNC(=N)N)C(=O)N[C@@H](CC=C)C(=O)OC)cc3ccccc23)c1OC (some centres undefined) | – | – | – | – | – | – | –
13 | – | NCCCC[C@@H](NC(=O)CCCOc1ccc2ccccc2c1-c1c(OCCCC(=O)N[C@H](CCCCN)C(=O)OCc2cccc3ccccc23)ccc2ccccc12)C(=O)OCc1cccc2ccccc12 | 59 (≈ 58.7 µg/mL) | 7 (≈ 6.97 µg/mL) | 117 (≈ 116 µg/mL) | 117 (≈ 116 µg/mL) | > 117 | – | –
14 | – | N=C(N)NCCCC[C@@H](NC(=O)CCCOc1ccc2ccccc2c1-c1c(OCCCC(=O)N[C@H](CCCCNC(=N)N)C(=O)OCc2ccccc2)ccc2ccccc12)C(=O)OCc1ccccc1 | 59 (≈ 57.8 µg/mL) | 4 (≈ 3.92 µg/mL) | 59 (≈ 57.8 µg/mL) | 119 (≈ 117 µg/mL) | 59 (≈ 57.8 µg/mL) | – | –
15 | – | N=C(N)NCCC[C@@H](NC(=O)CCCOc1ccc2ccccc2c1-c1c(OCCCC(=O)N[C@H](CCCNC(=N)N)C(=O)OCc2ccccn2)ccc2ccccc12)C(=O)OCc1ccccn1 | > 122 | 15 (≈ 14.3 µg/mL) | > 122 | > 122 | > 122 | – | –
